# In ChEMBL document CHEMBL5712901, “DOT1L inhibition blocks multiple myeloma cell proliferation by suppressing IRF4-MYC signaling” (2019):
# Activity calls are given as the source filed them. No cut-off for these calls is given here.
# Experiments:
# MM1.S [1] = experiment: Induction of apoptosis in human MM1.S cells assessed as late apoptotic cells at 1 uM for 6 days by annexin-V based propidium iodide staining based flow cytometric analysis (reference value: 13.4%); type: functional; details: time 6 day
# MM1.S [2] = experiment: Induction of apoptosis in human MM1.S cells assessed as late apoptotic cells at 1 uM for 3 days by annexin-V based propidium iodide staining based flow cytometric analysis (reference value: 0.15%); type: functional; details: time 3 day
# MM1.S [3] = experiment: Induction of apoptosis in human MM1.S cells assessed as necrotic cells at 1 uM for 3 days by annexin-V based propidium iodide staining based flow cytometric analysis (reference value: 0.064%); type: functional; details: time 3 day
# MM1.S [4] = experiment: Upregulation of IFN in human MM1.S cells assessed as increase in IFI44 gene at 1 uM for 6 days by qRT-PCR analysis; details: time 6.0 day
# KMS-11 = experiment: Upregulation of DOT1L in human KMS-11 cells by qRT-PCR analysis; type: functional, cell-based
# Method in brief: (§1)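 Basal DOT1L transcript in untreated myeloma cell lines measured by qRT-PCR, normalized to ACTB; mean of 3 replicates with SEM.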
# KMS-12-BM = experiment: Upregulation of DOT1L in human KMS-12-BM cells by qRT-PCR analysis; type: functional, cell-based; method in brief: as §1
# MM1.S [5] = experiment: Downregulation of H3K79me2 level in human MM1.S cells at 1 uM for 3 days by ChIP-qPCR analysis; type: functional, cell-based; details: time 3.0 day
# Method in brief: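 ChIP-qPCR for H3K79me2 at IRF4-MYC signaling genes after 1 μM inhibitor or DMSO for 3 days. Signal normalized to input DNA. An intergenic region 28 kb upstream of KLF2 served as negative control. Mean of 3 replications ± SEM.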
# MM1.S [6] = experiment: Upregulation of IFN in human MM1.S cells assessed as increase in IFI44 gene at 1 uM for 6 days by qRT-PCR analysis; type: functional, cell-based; details: time 6.0 day
# RPMI-8226 [7] = experiment: Upregulation of ACOT11 gene in human RPMI-8226 cells at 1 uM for 6 days by; type: functional, cell-based; details: time 6.0 day
# RPMI-8226 [8] = experiment: Upregulation of ANTXR2 gene in human RPMI-8226 cells at 1 uM for 6 days by; type: functional, cell-based; details: time 6.0 day
# RPMI-8226 [9] = experiment: Upregulation of BATF3 gene in human RPMI-8226 cells at 1 uM for 6 days by; type: functional, cell-based; details: time 6.0 day
# RPMI-8226 [10] = experiment: Upregulation of CTSH gene in human RPMI-8226 cells at 1 uM for 6 days by; type: functional, cell-based; details: time 6.0 day
# Method in brief: (§2)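 Human myeloma lines RPMI-8226 and MM.1S exposed to 1 μM DOT1L inhibitor, or DMSO, for 6 days. Whole-genome expression profiled on gene expression microarray.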
# RPMI-8226 [11] = experiment: Upregulation of DDIT4L gene in human RPMI-8226 cells at 1 uM for 6 days by; type: functional, cell-based; details: time 6.0 day; method in brief: as §2
# RPMI-8226 [12] = experiment: Upregulation of FAM200B gene in human RPMI-8226 cells at 1 uM for 6 days by; type: functional, cell-based; details: time 6.0 day; method in brief: as §2
# RPMI-8226 [13] = experiment: Upregulation of GPD2 gene in human RPMI-8226 cells at 1 uM for 6 days by; type: functional, cell-based; details: time 6.0 day; method in brief: as §2
# RPMI-8226 [14] = experiment: Upregulation of HLA-DQB1 gene in human RPMI-8226 cells at 1 uM for 6 days by; type: functional, cell-based; details: time 6.0 day
# RPMI-8226 [15] = experiment: Upregulation of HLA-DRA gene in human RPMI-8226 cells at 1 uM for 6 days by; type: functional, cell-based; details: time 6.0 day
# RPMI-8226 [16] = experiment: Upregulation of HLA-DRB1 gene in human RPMI-8226 cells at 1 uM for 6 days by; type: functional, cell-based; details: time 6.0 day
# RPMI-8226 [17] = experiment: Upregulation of MYO1F gene in human RPMI-8226 cells at 1 uM for 6 days by; type: functional, cell-based; details: time 6.0 day
# RPMI-8226 [18] = experiment: Upregulation of MYOF gene in human RPMI-8226 cells at 1 uM for 6 days by; type: functional, cell-based; details: time 6.0 day
# RPMI-8226 [19] = experiment: Upregulation of PTGER4 gene in human RPMI-8226 cells at 1 uM for 6 days by; type: functional, cell-based; details: time 6.0 day
# RPMI-8226 [20] = experiment: Upregulation of PTPRD gene in human RPMI-8226 cells at 1 uM for 6 days by; type: functional, cell-based; details: time 6.0 day
# RPMI-8226 [21] = experiment: Upregulation of S100A10 gene in human RPMI-8226 cells at 1 uM for 6 days by; type: functional, cell-based; details: time 6.0 day
# RPMI-8226 [22] = experiment: Upregulation of SORL1 gene in human RPMI-8226 cells at 1 uM for 6 days by; type: functional, cell-based; details: time 6.0 day
# RPMI-8226 [23] = experiment: Upregulation of ZG16B gene in human RPMI-8226 cells at 1 uM for 6 days by; type: functional, cell-based; details: time 6.0 day
# MM1.S [24] = experiment: Upregulation of ACOT11 gene in human MM1.S cells at 1 uM for 6 days by; type: functional, cell-based; details: time 6.0 day
# MM1.S [25] = experiment: Upregulation of CCDC74B gene in human MM1.S cells at 1 uM for 6 days by; type: functional, cell-based; details: time 6.0 day
# MM1.S [26] = experiment: Upregulation of CCR5 gene in human MM1.S cells at 1 uM for 6 days by; type: functional, cell-based; details: time 6.0 day
# MM1.S [27] = experiment: Upregulation of CHRNA6 gene in human MM1.S cells at 1 uM for 6 days by; type: functional, cell-based; details: time 6.0 day
# MM1.S [28] = experiment: Upregulation of CPED1 gene in human MM1.S cells at 1 uM for 6 days by; type: functional, cell-based; details: time 6.0 day; method in brief: as §2
# MM1.S [29] = experiment: Upregulation of CTSH gene in human MM1.S cells at 1 uM for 6 days by; type: functional, cell-based; details: time 6.0 day; method in brief: as §2
# MM1.S [30] = experiment: Upregulation of EMID1 gene in human MM1.S cells at 1 uM for 6 days by; type: functional, cell-based; details: time 6.0 day; method in brief: as §2
# MM1.S [31] = experiment: Upregulation of FZD1 gene in human MM1.S cells at 1 uM for 6 days by; type: functional, cell-based; details: time 6.0 day; method in brief: as §2
# MM1.S [32] = experiment: Upregulation of MS4A4A gene in human MM1.S cells at 1 uM for 6 days by; type: functional, cell-based; details: time 6.0 day
# MM1.S [33] = experiment: Upregulation of NREP gene in human MM1.S cells at 1 uM for 6 days by; type: functional, cell-based; details: time 6.0 day
# MM1.S [34] = experiment: Upregulation of NTNG1 gene in human MM1.S cells at 1 uM for 6 days by; type: functional, cell-based; details: time 6.0 day
# MM1.S [35] = experiment: Upregulation of PARP8 gene in human MM1.S cells at 1 uM for 6 days by; type: functional, cell-based; details: time 6.0 day
# MM1.S [36] = experiment: Upregulation of PRDM8 gene in human MM1.S cells at 1 uM for 6 days by; type: functional, cell-based; details: time 6.0 day
# MM1.S [37] = experiment: Upregulation of PRRT2 gene in human MM1.S cells at 1 uM for 6 days by; type: functional, cell-based; details: time 6.0 day
# MM1.S [38] = experiment: Upregulation of PTGER4 gene in human MM1.S cells at 1 uM for 6 days by; type: functional, cell-based; details: time 6.0 day
# MM1.S [39] = experiment: Upregulation of PYCARD gene in human MM1.S cells at 1 uM for 6 days by; type: functional, cell-based; details: time 6.0 day
# MM1.S [40] = experiment: Upregulation of RGS1 gene in human MM1.S cells at 1 uM for 6 days by; type: functional, cell-based; details: time 6.0 day
# MM1.S [41] = experiment: Upregulation of RORC gene in human MM1.S cells at 1 uM for 6 days by; type: functional, cell-based; details: time 6.0 day
# MM1.S [42] = experiment: Upregulation of S100A10 gene in human MM1.S cells at 1 uM for 6 days by; type: functional, cell-based; details: time 6.0 day
# MM1.S [43] = experiment: Upregulation of SLC9A9 gene in human MM1.S cells at 1 uM for 6 days by; type: functional, cell-based; details: time 6.0 day
# MM1.S [44] = experiment: Upregulation of SMIM14 gene in human MM1.S cells at 1 uM for 6 days by; type: functional, cell-based; details: time 6.0 day
# MM1.S [45] = experiment: Upregulation of XKR3 gene in human MM1.S cells at 1 uM for 6 days by; type: functional, cell-based; details: time 6.0 day
# MM1.S [46] = experiment: Upregulation of ZSCAN31 gene in human MM1.S cells at 1 uM for 6 days by; type: functional, cell-based; details: time 6.0 day
smiles,measurement,setting,value
CC(C)N(C[C@H]1O[C@@H](n2cnc3c(N)ncnc32)[C@H](O)[C@@H]1O)[C@H]1C[C@@H](CCc2nc3cc(C(C)(C)C)ccc3[nH]2)C1 [PINOMETOSTAT],Activity,MM1.S [1],27.8%
same,Activity,MM1.S [2],0.083%
same,Activity,MM1.S [3],0.06%
same,Activity,MM1.S [4],Active
CC(C)N(CCCNC(=O)Nc1ccc(C(C)(C)C)cc1)C[C@H]1O[C@@H](n2cc(Br)c3c(N)ncnc32)[C@H](O)[C@@H]1O,Activity,KMS-11,Active
same,Activity,KMS-12-BM,Active
same,Activity,MM1.S [5],Active
same,Activity,MM1.S [6],Active
same,Activity,RPMI-8226 [7],Active
same,Activity,RPMI-8226 [8],Active
same,Activity,RPMI-8226 [9],Active
same,Activity,RPMI-8226 [10],Active
same,Activity,RPMI-8226 [11],Active
same,Activity,RPMI-8226 [12],Active
same,Activity,RPMI-8226 [13],Active
same,Activity,RPMI-8226 [14],Active
same,Activity,RPMI-8226 [15],Active
same,Activity,RPMI-8226 [16],Active
same,Activity,RPMI-8226 [17],Active
same,Activity,RPMI-8226 [18],Active
same,Activity,RPMI-8226 [19],Active
same,Activity,RPMI-8226 [20],Active
same,Activity,RPMI-8226 [21],Active
same,Activity,RPMI-8226 [22],Active
same,Activity,RPMI-8226 [23],Active
same,Activity,MM1.S [24],Active
same,Activity,MM1.S [25],Active
same,Activity,MM1.S [26],Active
same,Activity,MM1.S [27],Active
same,Activity,MM1.S [28],Active
same,Activity,MM1.S [29],Active
same,Activity,MM1.S [30],Active
same,Activity,MM1.S [31],Active
same,Activity,MM1.S [32],Active
same,Activity,MM1.S [33],Active
same,Activity,MM1.S [34],Active
same,Activity,MM1.S [35],Active
same,Activity,MM1.S [36],Active
same,Activity,MM1.S [37],Active
same,Activity,MM1.S [38],Active
same,Activity,MM1.S [39],Active
same,Activity,MM1.S [40],Active
same,Activity,MM1.S [41],Active
same,Activity,MM1.S [42],Active
same,Activity,MM1.S [43],Active
same,Activity,MM1.S [44],Active
same,Activity,MM1.S [45],Active
same,Activity,MM1.S [46],Active
